This is an account of results in ChEMBL document CHEMBL4138056, “T- and B-cell immunosuppressive activity of novel α-santonin analogs with humoral and cellular immune response in Balb/c mice” (Medchemcomm, 2017).

The test system of series [1] is B-cell line. Kind of series: Immunosuppressive activity in Balb/c mouse B cells assessed as inhibition of LPS-induced cell proliferation at 100 uM after 48 hrs by MTT assay relative to control. It is filed as functional. The gist of the method:
(§1)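 Balb/c spleen single-cell suspension, RBCs lysed with tris-ammonium chloride, viability by trypan blue; 1×10^6 cells/mL stimulated with LPS (10 μg/mL) for B cells, test agent 1, 10 or 100 μM, 48 h at 37 °C, 5% CO2. MTT 4 h, DMSO solubilization, OD 540 nm; % change vs mitogen control; triplicate, three separate experiments.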

Series [2] concerns B-cell line. Kind of series: Immunosuppressive activity in Balb/c mouse B cells assessed as inhibition of LPS-induced cell proliferation at 10 uM after 48 hrs by MTT assay relative to control. Format: functional. Put shortly: as §1
Series [3] concerns B-cell line. In words: Immunosuppressive activity in Balb/c mouse B cells assessed as inhibition of LPS-induced cell proliferation at 1 uM after 48 hrs by MTT assay relative to control. Format: functional. Put shortly:
as §1

For series [4], the system named is Murine T-cell line. Kind of series: Cytotoxicity against Balb/c mouse T cells assessed as decrease in cell survival at 100 uM by MTT assay. It is filed as cell-based. The gist of the method:
(§2)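 Balb/c splenocytes (RBC lysed with tris-ammonium chloride, trypan blue viability) seeded at 1×10^6 cells/mL with Con A or LPS (10 μg/mL each) and test agent at 1, 10 or 100 μM for 48 h at 37 °C, 5% CO2; MTT added for 4 h, formazan dissolved in DMSO, OD 540 nm. Cytotoxicity scored +/−; triplicate, three separate experiments.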

In series [5] the test system is Murine T-cell line. Kind of series: Cytotoxicity against Balb/c mouse T cells assessed as decrease in cell survival at 10 uM by MTT assay. It is filed as cell-based. Put shortly:
as §2

Series [6] deals with Murine T-cell line. Kind of series: Cytotoxicity against Balb/c mouse T cells assessed as decrease in cell survival at 1 uM by MTT assay. It is filed as cell-based. Put shortly: as §2
The test system of series [7] is B-cell line. In words: Cytotoxicity against Balb/c mouse B cells assessed as decrease cell survival at 100 uM by MTT assay. It is filed as cell-based. Put shortly:
as §2

The test system of series [8] is B-cell line. In words: Cytotoxicity against Balb/c mouse B cells assessed as decrease cell survival at 10 uM by MTT assay. It is filed as cell-based. Put shortly:
as §2

Series [9] deals with B-cell line. Kind of series: Cytotoxicity against Balb/c mouse B cells assessed as decrease cell survival at 1 uM by MTT assay. Format: cell-based. The gist of the method:
as §2

The subject of series [10] is Murine T-cell line. Kind of series: Immunosuppressive activity in Balb/c mouse T cells assessed as inhibition of ConA-induced cell proliferation at 1 uM after 48 hrs by MTT assay relative to control.
Series [11] has as its system Murine T-cell line. In words: Immunosuppressive activity in Balb/c mouse T cells assessed as inhibition of ConA-induced cell proliferation at 10 uM after 48 hrs by MTT assay relative to control.
The test system of series [12] is Murine T-cell line. Kind of series: Immunosuppressive activity in Balb/c mouse T cells assessed as inhibition of ConA-induced cell proliferation at 100 uM after 48 hrs by MTT assay relative to control.
Series [13] deals with Murine T-cell line. Kind of series: Immunostimulant activity in Balb/c mouse T cells assessed as induction of ConA-induced cell proliferation at 100 uM after 48 hrs by MTT assay relative to control.

The structures appear in SMILES notation.

As for `CC(=O)Oc1cc(C)c2c(c1C)[C@@H]1OC(=O)[C@@H](C)[C@@H]1CC2`, the inhibition at 100 µM in the series on B-cell line [1] was 68%; in the series with Murine T-cell line [12], 63%. For the same compound, the values for the inhibition at 10 µM in the series with B-cell line [2] and in the series on Murine T-cell line [11] were 44.3% and 45.2%, respectively. For the same compound, the inhibition at 1 µM in the series with B-cell line [3] is 51.8%; in the series on Murine T-cell line [10], 39.7%. For the same compound, the Activity result with Murine T-cell line [4] was “Toxic”; in the series with Murine T-cell line [5], “Non-Toxic”; in the series on Murine T-cell line [6], “Non-Toxic”; with B-cell line [7], “Toxic”; in the series on B-cell line [8] it was “Non-Toxic”; in the series on B-cell line [9], “Non-Toxic”.
For `CCCCCOc1cc(C)c2c(c1C)[C@@H]1OC(=O)[C@@H](C)[C@@H]1CC2`, the inhibition at 100 µM in the series with B-cell line [1] came out at 9.59%; in the series with Murine T-cell line [12] it was 29.4%. In addition, the values for the inhibition at 10 µM in the series with B-cell line [2] and in the series with Murine T-cell line [11] were 32.4% and 33.1%, respectively. Besides, the inhibition at 1 µM turned out to be 29.5% in the series with B-cell line [3] and 11.1% with Murine T-cell line [10]. Further, the Activity entry with Murine T-cell line [4], in the series with Murine T-cell line [5], with Murine T-cell line [6], in the series with B-cell line [7], in the series on B-cell line [8] and with B-cell line [9] was “Toxic” throughout.
Turning to `CCC(=O)Oc1cc(C)c2c(c1C)[C@@H]1OC(=O)[C@@H](C)[C@@H]1CC2`, the values for the inhibition at 100 µM with B-cell line [1] and in the series on Murine T-cell line [12] were 69% and 41%, respectively. For the same compound, the inhibition at 10 µM is 43% in the series with B-cell line [2] and 33% in the series with Murine T-cell line [11]. The inhibition at 1 µM in the series with B-cell line [3] was 20%; in the series on Murine T-cell line [10], 11.7%. Also, the Activity entry in the series on Murine T-cell line [4], in the series on Murine T-cell line [5], with Murine T-cell line [6], with B-cell line [7], in the series with B-cell line [8] and in the series on B-cell line [9] was “Toxic” each time.
In the case of `Cc1cc(OC(=O)CCC(=O)O)c(C)c2c1CC[C@H]1[C@H](C)C(=O)O[C@@H]21`, the inhibition at 100 µM with B-cell line [1] stood at 5.2%; in the series on Murine T-cell line [12], 61.7%. Also, the results for the inhibition at 10 µM in the series on B-cell line [2] and with Murine T-cell line [11] were 42.7% and 53.4%, respectively. Besides, the inhibition at 1 µM in the series with B-cell line [3] came to 33.3%; in the series with Murine T-cell line [10], 29.4%. Further, the Activity entry in the series with Murine T-cell line [4] is “Toxic”; in the series with Murine T-cell line [5], “Toxic”; with Murine T-cell line [6] it was “Non-Toxic”; in the series with B-cell line [7] it was “Toxic”; in the series with B-cell line [8] it was “Toxic”; in the series with B-cell line [9], “Non-Toxic”.
Consider `COc1ccc(NC(=O)CCC(=O)Oc2cc(C)c3c(c2C)[C@@H]2OC(=O)[C@@H](C)[C@@H]2CC3)cc1`, for which the inhibition at 100 µM in the series with B-cell line [1] is 68%; with Murine T-cell line [12], 58%. Also, the inhibition at 10 µM came to 52% in the series on B-cell line [2] and 35% in the series on Murine T-cell line [11]. For the same compound, the figures for the inhibition at 1 µM with B-cell line [3] and in the series on Murine T-cell line [10] were 17.7% and 1%, respectively. The Activity result is on record as “Toxic” with Murine T-cell line [4]; “Non-Toxic” with Murine T-cell line [5]; “Non-Toxic” with Murine T-cell line [6]; “Toxic” with B-cell line [7]; “Non-Toxic” in the series on B-cell line [8]; “Non-Toxic” with B-cell line [9].
As to `Cc1cc(OC(=O)CCC(=O)Nc2ccccc2Cl)c(C)c2c1CC[C@H]1[C@H](C)C(=O)O[C@@H]21`, the results for the inhibition at 100 µM in the series on B-cell line [1] and in the series on Murine T-cell line [12] were 69% and 56%, respectively. The figures for the inhibition at 10 µM in the series with B-cell line [2] and in the series with Murine T-cell line [11] were 51% and 45%, respectively. Besides, the inhibition at 1 µM in the series on B-cell line [3] stood at 27.7%; in the series with Murine T-cell line [10], 13%. In addition, the Activity result with Murine T-cell line [4], in the series with Murine T-cell line [5], in the series on Murine T-cell line [6], with B-cell line [7], with B-cell line [8] and with B-cell line [9] was “Non-Toxic” throughout.
`CCCC(=O)Oc1cc(C)c2c(c1C)[C@@H]1OC(=O)[C@@H](C)[C@@H]1CC2`: the inhibition at 100 µM with B-cell line [1] amounted to 69.8%; in the series with Murine T-cell line [12] it was 71.9%. Further, the inhibition at 10 µM amounted to 35.4% in the series on B-cell line [2] and 38% in the series on Murine T-cell line [11]. For the same compound, the inhibition at 1 µM with B-cell line [3] was determined as 12.5%; in the series on Murine T-cell line [10], 28.5%. Besides, the Activity result in the series on Murine T-cell line [4], in the series with Murine T-cell line [5], in the series with Murine T-cell line [6], in the series on B-cell line [7], in the series on B-cell line [8] and in the series on B-cell line [9] was “Non-Toxic” in each case.
For the compound `CCCCOc1cc(C)c2c(c1C)[C@@H]1OC(=O)[C@@H](C)[C@@H]1CC2`, the inhibition at 100 µM in the series with B-cell line [1] came to 39%; with Murine T-cell line [12] it was 33.8%. For the same compound, the inhibition at 10 µM with B-cell line [2] turned out to be 33.3%; in the series with Murine T-cell line [11], 51%. Further, the inhibition at 1 µM in the series on B-cell line [3] was found to be 25.2%; in the series with Murine T-cell line [10] it was 32%. Further, the Activity result in the series with Murine T-cell line [4], in the series with Murine T-cell line [5], with Murine T-cell line [6], in the series with B-cell line [7], with B-cell line [8] and in the series on B-cell line [9] was “Non-Toxic” throughout.
For the compound `Cc1cc(OC(=O)c2ccccc2)c(C)c2c1CC[C@H]1[C@H](C)C(=O)O[C@@H]21`, the inhibition at 100 µM with B-cell line [1] is 17.7%. Further, the inhibition at 10 µM came to 43.8% in the series with B-cell line [2] and 39.4% in the series on Murine T-cell line [11]. The inhibition at 1 µM is 18.8% in the series with B-cell line [3] and 71.8% with Murine T-cell line [10]. For the same compound, the Activity entry in the series with Murine T-cell line [4], in the series on Murine T-cell line [5], in the series with Murine T-cell line [6], with B-cell line [7], in the series on B-cell line [8] and in the series with B-cell line [9] was “Non-Toxic” each time. In addition, in the series with Murine T-cell line [13], the Activity is listed as 23.94%.
Take `Cc1cc(OC(=O)CCC(=O)Nc2ccccc2F)c(C)c2c1CC[C@H]1[C@H](C)C(=O)O[C@@H]21`: the inhibition at 100 µM in the series on B-cell line [1] stood at 77.9%; in the series with Murine T-cell line [12] it was 66.7%. In addition, the inhibition at 10 µM with B-cell line [2] amounted to 44%; in the series on Murine T-cell line [11] it was 41.7%. Also, the inhibition at 1 µM worked out at 21% in the series with B-cell line [3] and 16.7% in the series on Murine T-cell line [10]. For the same compound, the Activity result with Murine T-cell line [4], in the series on Murine T-cell line [5], with Murine T-cell line [6], in the series with B-cell line [7], in the series with B-cell line [8] and in the series with B-cell line [9] was “Non-Toxic” each time.
As to `COc1cc(C)c2c(c1C)[C@@H]1OC(=O)[C@@H](C)[C@@H]1CC2`, the figures for the inhibition at 100 µM in the series on B-cell line [1] and in the series with Murine T-cell line [12] were 21% and 16.1%, respectively. Besides, the values for the inhibition at 10 µM in the series on B-cell line [2] and with Murine T-cell line [11] were 19.1% and 23.2%, respectively. The inhibition at 1 µM in the series on B-cell line [3] came out at 42%; in the series on Murine T-cell line [10] it was 50%. Also, the Activity entry in the series with Murine T-cell line [4], in the series on Murine T-cell line [5], in the series on Murine T-cell line [6], with B-cell line [7], in the series on B-cell line [8] and in the series on B-cell line [9] was “Toxic” throughout.
In the case of `CCOc1cc(C)c2c(c1C)[C@@H]1OC(=O)[C@@H](C)[C@@H]1CC2`, the inhibition at 100 µM in the series on B-cell line [1] is 46%. Also, the inhibition at 10 µM in the series on B-cell line [2] came out at 1%; in the series with Murine T-cell line [11], 5%. Besides, the inhibition at 1 µM in the series on B-cell line [3] came to 35%; in the series with Murine T-cell line [10] it was 28%. Besides, the Activity result in the series on Murine T-cell line [4] is recorded as “Toxic”; in the series on Murine T-cell line [5], “Toxic”; with Murine T-cell line [6] it was “Non-Toxic”; in the series with B-cell line [7], “Toxic”; in the series on B-cell line [8] it was “Toxic”; in the series with B-cell line [9], “Non-Toxic”. Besides, in the series with Murine T-cell line [13], the Activity was determined as 16%.
`Cc1cc(OCc2ccc(Cl)cc2)c(C)c2c1CC[C@H]1[C@H](C)C(=O)O[C@@H]21`: the inhibition at 100 µM is 28% in the series with B-cell line [1] and 45% with Murine T-cell line [12]. Moreover, the inhibition at 10 µM in the series on B-cell line [2] was found to be 37%; with Murine T-cell line [11] it was 33%. The inhibition at 1 µM in the series on B-cell line [3] is 37%; in the series with Murine T-cell line [10], 15%. In addition, the Activity entry in the series with Murine T-cell line [4] was “Toxic”; in the series with Murine T-cell line [5], “Non-Toxic”; with Murine T-cell line [6], “Non-Toxic”; with B-cell line [7], “Toxic”; in the series with B-cell line [8], “Non-Toxic”; in the series on B-cell line [9], “Non-Toxic”.
